Measured values: ChEMBL document CHEMBL4819114, “Discovery of a potent and selective Axl inhibitor in preclinical model” (Bioorg Med Chem, 2021)
Converted amounts (≈) assume the structure as drawn. The source made the active and inactive calls. The rule behind the calls is not given here.

Experiments:
[1] = Kinetic solubility of compound in PBS buffer at pH 7 incubated for 15 mins by HPLC-UV analysis
[2] = Metabolic stability in mouse liver microsomes assessed as residual ratio measured after 30 mins in presence of NADPH by LC-MS/MS analysis relative to absence of NADPH; assay type: ADME, Microsome; details: read-out: Stabilty
Outline: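 Incubation with mouse liver microsomes (0.5 mg/mL), 30 min at 37 °C, in 0.1 M potassium phosphate pH 7.4, 0.1 mM EDTA, 6 mM MgCl2 and an NADPH-generating system (β-NADP+, glucose-6-phosphate, G6P dehydrogenase). Quenched with acetonitrile/methanol (7:3) containing propranolol internal standard, then LC-MS/MS. Residual ratio with NADPH taken relative to without NADPH.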

[3] = Toxicity in BALB/c mouse assessed as effect on body weight at 100 mg/kg, po administered for 14 days; assay type: organism-based; details: in vivo, 336 h, time 14 day
Outline: (§1)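 Female BALB/cAJcl mice (n = 3 or 5/group) dosed orally once daily for 14 days at 100 mg/kg; controls untreated. Body weight tracked. At necropsy after dosing, eyes fixed in 3% glutaraldehyde/2.5% formalin, paraffin-embedded, sectioned, stained with hematoxylin-eosin, and the retina examined histopathologically.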

[4] = Toxicity in BALB/c mouse assessed as induction of necrosis in photoreceptor cells at 100 mg/kg, po administered for 14 days hematoxylin and eosin staining based assay; assay type: organism-based; details: in vivo, 336 h, time 14 day; outline: as §1
[5] = target: T1, Tyrosine-protein kinase receptor TYRO3 (Homo sapiens) (UniProt Q06418); experiment: Inhibition of Tyro3 (unknown origin)
T1 sequence (whole entry): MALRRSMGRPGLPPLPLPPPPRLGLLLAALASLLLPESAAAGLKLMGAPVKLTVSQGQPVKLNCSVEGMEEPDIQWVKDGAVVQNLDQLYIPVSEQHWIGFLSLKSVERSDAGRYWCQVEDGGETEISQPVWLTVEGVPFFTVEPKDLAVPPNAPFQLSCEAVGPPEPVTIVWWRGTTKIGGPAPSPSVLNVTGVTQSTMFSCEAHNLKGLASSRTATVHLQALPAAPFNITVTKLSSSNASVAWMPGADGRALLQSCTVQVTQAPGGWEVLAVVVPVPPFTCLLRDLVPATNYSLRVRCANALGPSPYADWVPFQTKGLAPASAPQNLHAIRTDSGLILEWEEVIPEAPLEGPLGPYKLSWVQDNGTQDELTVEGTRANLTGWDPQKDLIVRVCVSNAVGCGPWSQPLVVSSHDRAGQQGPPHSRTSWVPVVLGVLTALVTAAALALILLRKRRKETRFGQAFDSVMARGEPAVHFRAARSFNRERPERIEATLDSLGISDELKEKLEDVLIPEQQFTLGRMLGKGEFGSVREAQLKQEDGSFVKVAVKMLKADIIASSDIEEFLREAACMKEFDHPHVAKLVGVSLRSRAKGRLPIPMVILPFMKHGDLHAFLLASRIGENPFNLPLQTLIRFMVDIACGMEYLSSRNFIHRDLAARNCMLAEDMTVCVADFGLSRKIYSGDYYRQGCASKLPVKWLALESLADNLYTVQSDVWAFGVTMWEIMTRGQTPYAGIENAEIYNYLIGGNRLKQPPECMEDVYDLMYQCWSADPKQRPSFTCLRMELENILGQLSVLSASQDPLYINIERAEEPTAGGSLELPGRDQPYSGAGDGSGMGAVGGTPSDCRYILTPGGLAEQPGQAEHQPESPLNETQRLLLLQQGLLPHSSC

[6] = target: Hepatocyte growth factor receptor (Homo sapiens) (UniProt P08581); experiment: Inhibition of c-Met (unknown origin)
Chain of Hepatocyte growth factor receptor (Homo sapiens) (P08581 whole entry): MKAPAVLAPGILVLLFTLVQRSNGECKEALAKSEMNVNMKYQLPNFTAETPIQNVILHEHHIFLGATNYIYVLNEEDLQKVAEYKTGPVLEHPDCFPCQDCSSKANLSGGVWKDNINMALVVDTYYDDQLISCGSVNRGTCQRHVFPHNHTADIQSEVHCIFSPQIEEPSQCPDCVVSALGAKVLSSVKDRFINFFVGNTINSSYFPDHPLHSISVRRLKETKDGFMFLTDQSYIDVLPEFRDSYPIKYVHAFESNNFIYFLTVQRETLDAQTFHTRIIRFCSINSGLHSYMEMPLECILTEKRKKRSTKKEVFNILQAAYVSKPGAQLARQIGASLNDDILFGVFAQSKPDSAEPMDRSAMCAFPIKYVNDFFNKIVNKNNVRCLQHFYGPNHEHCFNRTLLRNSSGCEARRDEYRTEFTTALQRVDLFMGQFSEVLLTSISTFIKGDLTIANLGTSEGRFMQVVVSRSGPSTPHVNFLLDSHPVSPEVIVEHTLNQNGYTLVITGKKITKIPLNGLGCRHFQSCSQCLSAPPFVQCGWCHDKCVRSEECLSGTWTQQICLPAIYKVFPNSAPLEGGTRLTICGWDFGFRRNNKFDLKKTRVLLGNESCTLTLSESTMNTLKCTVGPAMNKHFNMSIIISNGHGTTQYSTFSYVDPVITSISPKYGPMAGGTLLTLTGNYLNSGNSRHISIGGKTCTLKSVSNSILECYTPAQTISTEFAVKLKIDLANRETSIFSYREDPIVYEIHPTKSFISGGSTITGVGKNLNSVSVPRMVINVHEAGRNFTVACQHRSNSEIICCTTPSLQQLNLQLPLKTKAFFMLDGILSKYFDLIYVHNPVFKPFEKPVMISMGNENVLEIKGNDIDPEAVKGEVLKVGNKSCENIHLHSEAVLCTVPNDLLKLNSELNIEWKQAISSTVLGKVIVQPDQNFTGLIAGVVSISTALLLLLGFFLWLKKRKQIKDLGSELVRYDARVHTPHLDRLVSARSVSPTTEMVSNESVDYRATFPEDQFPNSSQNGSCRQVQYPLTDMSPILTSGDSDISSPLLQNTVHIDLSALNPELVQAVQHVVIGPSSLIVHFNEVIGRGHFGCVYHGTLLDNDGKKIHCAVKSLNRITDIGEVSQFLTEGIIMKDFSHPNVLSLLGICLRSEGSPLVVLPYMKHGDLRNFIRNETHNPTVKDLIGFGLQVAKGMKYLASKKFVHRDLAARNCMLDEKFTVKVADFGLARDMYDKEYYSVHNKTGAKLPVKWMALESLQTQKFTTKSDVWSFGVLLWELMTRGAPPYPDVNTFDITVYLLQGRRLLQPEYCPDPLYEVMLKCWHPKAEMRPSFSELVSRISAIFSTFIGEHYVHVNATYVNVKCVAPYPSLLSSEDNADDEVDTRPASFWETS

[7] = target: Tyrosine-protein kinase Lck (Homo sapiens) (UniProt P06239); experiment: Inhibition of LCK (unknown origin)
Chain of Tyrosine-protein kinase Lck (Homo sapiens) (P06239 2-509 limits assumed): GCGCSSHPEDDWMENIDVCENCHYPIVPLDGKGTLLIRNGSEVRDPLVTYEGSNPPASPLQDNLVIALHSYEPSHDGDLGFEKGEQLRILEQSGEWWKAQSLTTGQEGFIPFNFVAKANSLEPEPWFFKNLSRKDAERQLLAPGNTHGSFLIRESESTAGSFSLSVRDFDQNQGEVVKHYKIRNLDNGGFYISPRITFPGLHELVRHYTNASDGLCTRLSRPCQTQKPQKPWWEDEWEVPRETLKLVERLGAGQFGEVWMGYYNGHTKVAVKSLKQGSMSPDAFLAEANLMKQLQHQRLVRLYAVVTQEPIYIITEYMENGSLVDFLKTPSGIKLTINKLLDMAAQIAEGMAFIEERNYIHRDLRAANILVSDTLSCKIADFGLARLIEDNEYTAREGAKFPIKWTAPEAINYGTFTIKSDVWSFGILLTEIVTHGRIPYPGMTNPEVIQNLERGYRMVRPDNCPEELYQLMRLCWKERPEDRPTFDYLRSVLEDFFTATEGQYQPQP

[8] = Cmax in CAnN.Cg-Foxnlnu/Cr1Crlj mouse at 10 mg/kg, po measured upto 24 hrs by LC-MS/MS analysis; assay type: ADME, organism-based; parameters: route oral, dose 10 mg/kg, time <=24; details: in vivo
Outline: (§2)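 Single oral dose in DMSO/Tween80/5% glucose (7:13:80, v/v/v) to female mice. Blood taken from retinal vein at 0.5, 1, 2, 8 and 24 h and spun to plasma. Plasma precipitated with 20 volumes acetonitrile/methanol (7:3) containing propranolol and niflumic acid internal standards, then analysed by LC-MS/MS. Cmax, tmax and AUC(0-24h) derived from mean plasma concentration.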

[9] = Tmax in CAnN.Cg-Foxnlnu/Cr1Crlj mouse at 10 mg/kg, po measured upto 24 hrs by LC-MS/MS analysis; assay type: ADME, organism-based; details: in vivo; outline: as §2
[10] = AUC (0 to 24 hrs) in CAnN.Cg-Foxnlnu/Cr1Crlj mouse at 10 mg/kg, po measured upto 24 hrs by LC-MS/MS analysis; assay type: ADME, organism-based; parameters: route oral, dose 10 mg/kg, time <=24; details: in vivo; outline: as §2
[11] = Cmax in CAnN.Cg-Foxnlnu/Cr1Crlj mouse at 30 mg/kg, po measured upto 24 hrs by LC-MS/MS analysis; assay type: ADME, organism-based; parameters: route oral, dose 30 mg/kg, time <=24; details: in vivo; outline: as §2
[12] = Tmax in CAnN.Cg-Foxnlnu/Cr1Crlj mouse at 30 mg/kg, po measured upto 24 hrs by LC-MS/MS analysis; assay type: ADME, organism-based; details: in vivo; outline: as §2
[13] = AUC (0 to 24 hrs) in CAnN.Cg-Foxnlnu/Cr1Crlj mouse at 30 mg/kg, po measured upto 24 hrs by LC-MS/MS analysis; assay type: ADME, organism-based; parameters: route oral, dose 30 mg/kg, time <=24; details: in vivo; outline: as §2
[14] = Cmax in CAnN.Cg-Foxnlnu/Cr1Crlj mouse at 100 mg/kg, po measured upto 24 hrs by LC-MS/MS analysis; assay type: ADME, organism-based; parameters: route oral, dose 100 mg/kg, time <=24; details: in vivo; outline: as §2
[15] = Tmax in CAnN.Cg-Foxnlnu/Cr1Crlj mouse at 100 mg/kg, po measured upto 24 hrs by LC-MS/MS analysis; assay type: ADME, organism-based; details: in vivo; outline: as §2
[16] = AUC (0 to 24 hrs) in CAnN.Cg-Foxnlnu/Cr1Crlj mouse at 100 mg/kg, po measured upto 24 hrs by LC-MS/MS analysis; assay type: ADME, organism-based; parameters: route oral, dose 100 mg/kg, time <=24; details: in vivo; outline: as §2
[17] = Toxicity in C3H mouse xenografted with mouse BaF3 cells assessed as effect on body weight at 1 to 10 mg/kg, po administered for 4 days and measured on day 4; details: in vivo, 96 h
BaF3 = experiment: Antitumor activity against mouse BaF3 cells expressing Axl xenografted in C3H mouse assessed as reduction in tumor growth at 1 to 10 mg/kg, po administered for 4 days and measured on day 4; details: dose 1-10 mg/kg, time 4.0 day

Row | solubility kinetic at 0.25 h [1] [µM] | remaining at 0.5 h [2] [%] | SMILES | also measured
1 | 73 (≈ 45.5 µg/mL) | 75 | CN1CCC(CC(=O)Nc2cc(Oc3ccc(NC(=O)c4cc5c(n(-c6ccccc6)c4=O)CCCC5=O)c(F)c3)ccn2)CC1 | 
2 | 77 (≈ 46.6 µg/mL) | 77 | CN1CCC(CC(=O)Nc2cc(Oc3ccc(NC(=O)c4cc5c(n(-c6ccccc6)c4=O)CCCC5=O)cc3)ccn2)CC1 | 
3 | 82 (≈ 51.7 µg/mL) | 78 | CN1CCC(CC(=O)Nc2cc(Oc3ccc(NC(=O)c4cn(C5CC5)c(=O)n(-c5ccc(F)cc5)c4=O)cc3F)ccn2)CC1 | 
4 | 80 (≈ 49.2 µg/mL) | 81 | CC(C)n1cc(C(=O)Nc2ccc(Oc3ccnc(NC(=O)CC4CCN(C)CC4)c3)cc2)c(=O)n(-c2ccc(F)cc2)c1=O | 
5 | 89 (≈ 60.9 µg/mL) | 87 | CN1CCN(C2CCN(C(=O)Nc3cc(Oc4ccc(NC(=O)c5cn(C6CC6)c(=O)n(-c6ccc(F)cc6)c5=O)cc4)ncn3)CC2)CC1 | 
6 | 50 (≈ 32.1 µg/mL) | 72 | CN1CCC(CC(=O)Nc2cc(Oc3cc(F)c(NC(=O)c4cc5c(n(-c6ccccc6)c4=O)CCCC5=O)cc3F)ccn2)CC1 | 
7 | 75 (≈ 46.8 µg/mL) | 71 | CN1CCC(CC(=O)Nc2cc(Oc3ccc(NC(=O)c4cc5c(n(-c6ccccc6)c4=O)CCCC5=O)cc3F)ccn2)CC1 | 
8 | 70 (≈ 46.1 µg/mL) | 63 | CN1CCC(CC(=O)Nc2cc(Oc3ccc(NC(=O)c4cn(C5CCCC5)c(=O)n(-c5ccc(F)cc5)c4=O)cc3F)ccn2)CC1 | 
9 | 78 (≈ 49.3 µg/mL) | 76 | CC(C)n1cc(C(=O)Nc2ccc(Oc3ccnc(NC(=O)CC4CCN(C)CC4)c3)cc2F)c(=O)n(-c2ccc(F)cc2)c1=O | 

More lines, now with the values behind:

Row | SMILES | solubility kinetic at 0.25 h [1] [µM] | remaining at 0.5 h [2] [%] | also measured
10 | CC(C)n1cc(C(=O)Nc2ccc(Oc3ccnc(NC(=O)CN(C)C)c3)cc2)c(=O)n(-c2ccc(F)cc2)c1=O | 32 (≈ 17.9 µg/mL) | 19 | 
11 | CC(C)n1cc(C(=O)Nc2ccc(Oc3cc(NC(=O)N4CCC(N5CCN(C)CC5)CC4)ncn3)cc2)c(=O)n(-c2ccc(F)cc2)c1=O | 89 (≈ 61 µg/mL) | 88 | Activity [3]: Non-Toxic; Activity [4]: Non-Toxic; inhibition [5]: inactive; inhibition [6]: inactive; inhibition [7]: inactive; Cmax [8]: 1580 ng/mL; Tmax [9]: 2 h; AUC(0-t) [10]: 7290 ng·h/mL; Cmax [11]: 3790 ng/mL; Tmax [12]: 2 h; AUC(0-t) [13]: 18100 ng·h/mL; Cmax [14]: 13500 ng/mL; Tmax [15]: 2 h; AUC(0-t) [16]: 72700 ng·h/mL; Activity [17]: Non-Toxic; TGI (BaF3): Active
12 | CN1CCN(C2CCN(C(=O)Nc3cc(Oc4ccc(NC(=O)c5cn(C6CCCC6)c(=O)n(-c6ccc(F)cc6)c5=O)cc4)ncn3)CC2)CC1 | 80 (≈ 56.9 µg/mL) | 82 | 
13 | CC(C)n1cc(C(=O)Nc2ccc(Oc3cc(NC(=O)N4CCC4)ncn3)cc2)c(=O)n(-c2ccc(F)cc2)c1=O | 36 (≈ 20.1 µg/mL) | 79 | 
14 | CC(C)n1cc(C(=O)Nc2ccc(Oc3cc(NC(=O)N4CCCC4)ncn3)cc2)c(=O)n(-c2ccc(F)cc2)c1=O | 1 (≈ 0.574 µg/mL) | 59 | 
15 | CC(C)n1cc(C(=O)Nc2ccc(Oc3cc(NC(=O)N4CC(N(C)C)C4)ncn3)cc2)c(=O)n(-c2ccc(F)cc2)c1=O |  | 0.3 | 
16 | CN1CCN(C2CCN(C(=O)Nc3cc(Oc4ccc(NC(=O)c5cn(C)c(=O)n(-c6ccc(F)cc6)c5=O)cc4)ncn3)CC2)CC1 | 90 (≈ 59.2 µg/mL) | 99 | 
17 | CC(C)n1cc(C(=O)Nc2cc(F)c(Oc3ccnc(NC(=O)N4CCC(N5CCN(C)CC5)CC4)c3)cc2F)c(=O)n(-c2ccc(F)cc2)c1=O | 76 (≈ 54.8 µg/mL) | 86 | Activity [3]: Non-Toxic; Activity [4]: Toxic; inhibition [5]: Active; inhibition [6]: Active; inhibition [7]: Active
18 | CN1CCN(C2CCN(C(=O)Nc3cc(Oc4cc(F)c(NC(=O)c5cc6c(n(-c7ccccc7)c5=O)CCCC6=O)cc4F)ccn3)CC2)CC1 | 43 (≈ 30.6 µg/mL) | 78 | 
19 | CC(C)n1cc(C(=O)Nc2ccc(Oc3cc(NC(=O)N4CC(O)C4)ncn3)cc2)c(=O)n(-c2ccc(F)cc2)c1=O | 83 (≈ 47.8 µg/mL) | 92 | 
20 | CC(C)n1cc(C(=O)Nc2ccc(Oc3cc(NC(=O)C4CC4)ncn3)cc2)c(=O)n(-c2ccc(F)cc2)c1=O | 6 (≈ 3.27 µg/mL) | 83 | 
21 | CC(C)n1cc(C(=O)Nc2ccc(Oc3cc(NC(=O)N4CC(N5CCCC5)C4)ncn3)cc2)c(=O)n(-c2ccc(F)cc2)c1=O | 80 (≈ 50.3 µg/mL) | 1.3 | 
